Columns and labels:
Liver microsome [1] = assay: Prodrug conversion in human liver microsomes assessed as depletion of compound at 10 uM after 180 mins incubation by HPLC-UV chromatography; type: ADME; details: 3 h
Procedure, shortened: (§1)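 HLM or RLM (0.5 mg/mL) were incubated in triplicate in 100 mM phosphate pH 7.4 with 10 mM MgCl2 and an NADPH-regenerating system (1 mM NADP+, glucose 6-phosphate, G6PDH). DB868 was 10 µM. Sampled up to 180 min. Prodrug and metabolites were measured by HPLC-UV at 359 nm and expressed relative to initial prodrug; DB829 LLOQ 50 nM.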

Liver microsome [2] = assay: Drug metabolism in rat liver microsomes assessed as (Z)-N'-hydroxy-6-(5-(5-((Z)-N'-methoxycarbamimidoyl)pyridin-2-yl)furan-2-yl nicotinimidamide formation measured by HPLC-MS/MS analysis; type: ADME
Procedure, shortened: (§2)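 M1 formation kinetics: HLM or RLM (0.5 mg/mL) in phosphate pH 7.4 with MgCl2, DB868 0.1–100 µM, started with 2 mM NADPH. Run 5 min (HLM) or 10 min (RLM) under initial-rate conditions (<20% consumption) in triplicate. Quantified by HPLC/MS/MS with d6-DB868 internal standard. Fitted to a one-enzyme (HLM) or two-enzyme (RLM) Michaelis–Menten model; Clint = Vmax/Km.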

Liver microsome [3] = assay: Prodrug conversion in human liver microsomes assessed as elution time at 10 uM after 180 mins incubation by HPLC-UV chromatography; type: ADME; details: 3 h; procedure, shortened: as §1
[4] = Drug metabolism in sandwich-cultured human hepatocytes assessed as DB829 at 10 uM after 24 hrs of incubation by HPLC-MS/MS analysis; type: ADME, cell-based, Hepatocyte
Procedure, shortened: (§3)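 Sandwich-cultured hepatocytes were used on day 5 (human) or day 4 (rat) and rinsed with warm phenol-red-free DMEM. They were then exposed to 10 µM DB868 (0.1–0.2% DMSO) at 37°C. Medium and methanol/water cell lysates were collected at 0.5, 2, 4 and 24 h. Analytes were quantified by HPLC/MS/MS with deuterated internal standards; protein by Bradford. Replicates: 6 (human) or 4 (rat).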

[5] = Drug metabolism in sandwich-cultured human hepatocytes assessed as fold increase in DB829 at 10 uM after 2 hrs of incubation by HPLC-MS/MS analysis; type: ADME, cell-based, Hepatocyte; procedure, shortened: as §3
Liver microsome [6] = assay: Drug metabolism in human liver microsomes assessed as (Z)-N'-hydroxy-6-(5-(5-((Z)-N'-methoxycarbamimidoyl)pyridin-2-yl)furan-2-yl nicotinimidamide formation measured per mg of protein by HPLC-MS/MS analysis; type: ADME; procedure, shortened: as §2
Cytochrome P450 1A2 [7] = molecular target: T1, Cytochrome P450 1A2 (Rattus norvegicus, UniProt P04799); assay: Prodrug conversion assessed as rat recombinant CYP1A2-mediated (Z)-N'-hydroxy-6-(5-(5-((Z)-N'-methoxycarbamimidoyl)pyridin-2-yl)furan-2-yl) nicotinimidamide formation at 5 uM after 180 mins incubation by HPLC-UV chromatogram; type: ADME; details: recombinant enzyme, 15 min, in the assay text read “15 mins” for “180 mins”
T1 sequence (P04799 whole entry): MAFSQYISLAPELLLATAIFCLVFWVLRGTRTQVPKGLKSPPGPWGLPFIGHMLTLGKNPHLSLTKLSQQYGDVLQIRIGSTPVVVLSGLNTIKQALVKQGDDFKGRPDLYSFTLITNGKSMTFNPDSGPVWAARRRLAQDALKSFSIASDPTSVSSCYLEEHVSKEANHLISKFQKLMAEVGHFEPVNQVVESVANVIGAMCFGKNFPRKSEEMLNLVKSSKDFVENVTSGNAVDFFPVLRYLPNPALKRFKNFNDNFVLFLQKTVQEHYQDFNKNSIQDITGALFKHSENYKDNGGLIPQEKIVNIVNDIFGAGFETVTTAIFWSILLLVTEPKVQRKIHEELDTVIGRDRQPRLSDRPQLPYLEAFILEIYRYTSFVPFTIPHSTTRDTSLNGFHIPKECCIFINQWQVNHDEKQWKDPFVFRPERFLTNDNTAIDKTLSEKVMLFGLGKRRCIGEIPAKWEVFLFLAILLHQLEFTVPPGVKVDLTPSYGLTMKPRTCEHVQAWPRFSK
Procedure, shortened: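 Insect-cell-expressed human or rat P450 (with NADPH-P450 reductase, some also with cytochrome b5) at 0.1 pmol/µL in 100 mM potassium phosphate pH 7.4 with 10 mM MgCl2. DB868 (for M1) or M1 (for M2) was added at 5 µM (0.5% DMSO) and started with 2 mM NADPH. Stopped after 15 min with ice-cold acetonitrile, then HPLC-UV. Duplicate incubations.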

[8] = system: Trypanosoma brucei rhodesiense; assay: Antitrypanosomal activity against Trypanosoma brucei rhodesiense STIB900 infected po dosed mouse model; type: functional
[9] = Drug metabolism in sandwich-cultured human hepatocytes assessed as (Z)-N'-hydroxy-6-(5-(5-((Z)-N'-methoxycarbamimidoyl)pyridin-2-yl)furan-2-yl)nicotinimidamide at 10 uM after 4 hrs of incubation by HPLC-MS/MS analysis; type: ADME, cell-based, Hepatocyte; procedure, shortened: as §3
Liver microsome [10] = assay: Intrinsic clearance in human liver microsomes assessed as (Z)-N'-hydroxy-6-(5-(5-((Z)-N'-methoxycarbamimidoyl)pyridin-2-yl)furan-2-yl nicotinimidamide formation measured per mg of protein by HPLC-MS/MS analysis; type: ADME; procedure, shortened: as §2
Cytochrome P450 1A2 [11] = molecular target: T2, Cytochrome P450 1A2 (Homo sapiens, UniProt P05177); assay: Prodrug conversion assessed as human recombinant CYP1A2-mediated (Z)-N'-hydroxy-6-(5-(5-((Z)-N'-methoxycarbamimidoyl)pyridin-2-yl)furan-2-yl) nicotinimidamide formation at 5 uM […] by HPLC-UV chromatogram; type: ADME; details: recombinant enzyme, 3 h
T2 sequence (P05177 whole entry): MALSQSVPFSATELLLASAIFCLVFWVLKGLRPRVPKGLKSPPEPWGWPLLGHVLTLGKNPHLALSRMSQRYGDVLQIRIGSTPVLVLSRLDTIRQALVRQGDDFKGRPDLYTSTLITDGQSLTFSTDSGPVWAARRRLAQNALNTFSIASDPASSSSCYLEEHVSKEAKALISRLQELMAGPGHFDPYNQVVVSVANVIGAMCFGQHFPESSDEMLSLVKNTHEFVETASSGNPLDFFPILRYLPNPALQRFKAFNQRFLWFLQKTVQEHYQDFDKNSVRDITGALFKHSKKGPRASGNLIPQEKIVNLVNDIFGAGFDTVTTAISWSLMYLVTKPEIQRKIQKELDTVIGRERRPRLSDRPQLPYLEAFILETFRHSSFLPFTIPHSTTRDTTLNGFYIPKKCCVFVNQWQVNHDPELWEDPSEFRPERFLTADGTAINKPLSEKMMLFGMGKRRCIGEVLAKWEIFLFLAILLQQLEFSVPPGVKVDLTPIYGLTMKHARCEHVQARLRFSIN

[12] = Drug metabolism in sandwich-cultured rat hepatocytes assessed as fold increase in DB829 at 10 uM after 2 hrs of incubation by HPLC-MS/MS analysis; type: ADME, cell-based, Hepatocyte; procedure, shortened: as §3
Liver microsome [13] = assay: Drug metabolism in human liver microsomes assessed as (Z)-N'-hydroxy-6-(5-(5-((Z)-N'-methoxycarbamimidoyl)pyridin-2-yl)furan-2-yl nicotinimidamide formation measured by HPLC-MS/MS analysis; type: ADME; procedure, shortened: as §2
Liver microsome [14] = assay: Prodrug conversion in rat liver microsomes assessed as depletion of compound at 10 uM after 180 mins incubation by HPLC-UV chromatography; type: ADME; details: 3 h; procedure, shortened: as §1

## CO/N=C(\N)c1ccc(-c2ccc(-c3ccc(/C(N)=N/OC)cn3)o2)nc1.Cl
Liver microsome [1]
  Drug metabolism: 100%
Liver microsome [2]
  Km: 0.5 µM
Liver microsome [3]
  Retention_time: 18.5 min
[4]
  Drug metabolism: metabolite_detected
[5]
  fold change (FC): 13
Liver microsome [6]
  Vmax: 340 pmol/min
Cytochrome P450 1A2 [7]
  Drug metabolism: metabolite_detected
[8]
  Activity: 100%
[9]
  Drug metabolism: metabolite_detected
Liver microsome [10]
  CLint: 31 µL/min/mg
Cytochrome P450 1A2 [11]
  Drug metabolism: metabolite_detected
[12]
  fold change (FC): 23
Liver microsome [13]
  Km: 11 µM
Liver microsome [14]
  Drug metabolism: 43%
